Measured values as given in ChEMBL document CHEMBL1151979, “Antiallergic potential on RBL-2H3 cells of some phenolic constituents of Zingiber officinale (ginger)” (J Nat Prod, 2009).
Activity calls are given as the source filed them. The rule behind the calls is not given here.

Legend:
[1] = Cytotoxicity against rat RBL2H3 cells at 120 uM after 12 hrs by MTT assay; assay type: cell-based; conditions: rbl-2h3, 12 h
Summary of the method: (§1)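 MTT viability assay in RBL-2H3 cells grown to 70-80% confluence and then exposed to compound; untreated and ≤0.5% DMSO cultures served as controls. MTT stock 5 mg/mL was diluted 1:10 into medium 3 h before the end of exposure, then incubated 2 h at 37 °C. Formazan was dissolved in DMSO and read at 600 nm. Viability is given as % of control OD, ≥3 repeats, and IC50 was derived from this.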

[2] = Cytotoxicity against rat RBL2H3 cells after 12 hrs by MTT assay; assay type: cell-based; conditions: RBL-2H3, 12 h; summary of the method: as §1
RBL-2H3 [3] = test: Antiallergic activity in mIgE-DNP and DNP-BSA-stimulated rat RBL2H3 cells assessed as inhibition of beta-hexosaminidase release at 1 uM pretreated before mIgE-DNP challenge measured after 12 hrs relative to control; assay type: functional
Summary of the method: (§2)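 RBL-2H3 cells (DMEM, 10% FBS) seeded at 1 × 10^5/well and left 4-6 h at 37 °C to adhere. Compound was added at final concentrations for various pretreatment times, then mIgE-DNP was added for 16 h. Cells were washed in Tyrode's buffer (pH 7.4, 1 mg/mL BSA) and challenged with DNP-BSA 1 µg/mL for 1 h at 37 °C. Supernatant was incubated with p-NAG in citrate pH 4.5 for 1 h at 37 °C and read at A405. Inhibition was calculated against Triton X-100 total-release and spontaneous-release controls.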

RBL-2H3 [4] = test: Antiallergic activity in mIgE-DNP and DNP-BSA-stimulated rat RBL2H3 cells assessed as inhibition of beta-hexosaminidase release at 1 uM pretreated before mIgE-DNP challenge measured after 24 hrs relative to control; assay type: functional; summary of the method: as §2
RBL-2H3 [5] = test: Antiallergic activity in mIgE-DNP and DNP-BSA-stimulated rat RBL2H3 cells assessed as inhibition of beta-hexosaminidase release at 200 uM pretreated before mIgE-DNP challenge measured after 24 hrs relative to control; assay type: functional; summary of the method: as §2
RBL-2H3 [6] = test: Antiallergic activity in mIgE-DNP and DNP-BSA-stimulated rat RBL2H3 cells assessed as inhibition of beta-hexosaminidase release at 200 uM pretreated before mIgE-DNP challenge measured after 12 hrs; assay type: functional, cell-based; summary of the method: as §2
RBL-2H3 [7] = test: Antiallergic activity in mIgE-DNP and DNP-BSA-stimulated rat RBL2H3 cells assessed as inhibition of beta-hexosaminidase release at 100 uM pretreated before mIgE-DNP challenge measured after 24 hrs relative to control; assay type: functional; summary of the method: as §2
RBL-2H3 [8] = test: Antiallergic activity in mIgE-DNP and DNP-BSA-stimulated rat RBL2H3 cells assessed as inhibition of beta-hexosaminidase release at 100 uM pretreated before mIgE-DNP challenge measured after 12 hrs; assay type: functional, cell-based; summary of the method: as §2
RBL-2H3 [9] = test: Antiallergic activity in mIgE-DNP and DNP-BSA-stimulated rat RBL2H3 cells assessed as inhibition of beta-hexosaminidase release at 100 uM pretreated before mIgE-DNP challenge measured after 48 hrs relative to control; assay type: functional; summary of the method: as §2
RBL-2H3 [10] = test: Antiallergic activity in mIgE-DNP and DNP-BSA-stimulated rat RBL2H3 cells assessed as inhibition of beta-hexosaminidase release at 1 uM pretreated before mIgE-DNP challenge measured after 48 hrs relative to control; assay type: functional; summary of the method: as §2
[11] = Cytotoxicity against rat RBL2H3 cells at 200 uM after 12 hrs by MTT assay; assay type: cell-based; conditions: rbl-2h3, 12 h; summary of the method: as §1
RBL-2H3 [12] = test: Antiallergic activity in mIgE-DNP and DNP-BSA-stimulated rat RBL2H3 cells assessed as inhibition of beta-hexosaminidase release at 200 uM pretreated before mIgE-DNP challenge measured after 48 hrs relative to control; assay type: functional; summary of the method: as §2
RBL-2H3 [13] = test: Antiallergic activity in mIgE-DNP and DNP-BSA-stimulated rat RBL2H3 cells assessed as inhibition of beta-hexosaminidase release at 200 uM pretreated before mIgE-DNP challenge; assay type: functional, cell-based; conditions: TDE = time-dependent effect; summary of the method: as §2
RBL-2H3 [14] = test: Antiallergic activity in mIgE-DNP and DNP-BSA-stimulated rat RBL2H3 cells assessed as inhibition of beta-hexosaminidase release pretreated before mIgE-DNP challenge measured after 12 to 48 hrs; assay type: functional, cell-based; summary of the method: as §2

Compound | Activity [1] | IC50 [2] | inhibition at 1 µM (RBL-2H3 [3]) | inhibition at 1 µM (RBL-2H3 [4]) | inhibition (RBL-2H3 [5]) | inhibition (RBL-2H3 [6]) | inhibition (RBL-2H3 [7]) | inhibition (RBL-2H3 [8]) | inhibition (RBL-2H3 [9]) | inhibition at 1 µM (RBL-2H3 [10]) | Activity [11] | inhibition (RBL-2H3 [12]) | inhibition (RBL-2H3 [13]) | inhibition (RBL-2H3 [14])
CCCCC/C=C/C(=O)CCc1ccc(O)c(OC)c1 [SHOGAOL] | Toxic | 90.4 µM | – | – | – | – | – | – | – | – | – | – | – | –
CCCCC[C@H](O)CC(=O)CCc1ccc(O)c(OC)c1 [GINGEROL] | – | 185 µM | 60% | 60% | Active | Active | Active | Active | Active | 60% | Toxic | Active | – | –
COc1cc(CCC(=O)CC(O)CCc2ccc(O)c(OC)c2)ccc1O (stereo not drawn) [HEXAHYDROCURCUMIN] | – | 152 µM | – | – | – | – | – | – | – | – | Toxic | – | tde | Dose-dependent effect
CCCCCC(=O)/C=C(O)/C=C/c1ccc(O)c(OC)c1 | – | 38.5 µM | 60% | 60% | Active | Active | Active | Active | Active | 60% | – | Active | – | –
CCCCCCCCC[C@H](O)CC(=O)CCc1ccc(O)c(OC)c1 | Toxic | 112 µM | 60% | 60% | Active | Active | Active | Active | Active | 60% | – | Active | – | –
